# Source: ChEMBL document CHEMBL4480373, “Neuropilin-1 peptide-like ligands with proline mimetics, tested using the improved chemiluminescence affinity detection method” (Medchemcomm, 2019)
# Square brackets hold non-standard residues; d marks the D form. Peptide text beside a SMILES is read from it. Oic = O=C(O)[C@@H]1C[C@@H]2CCCC[C@@H]2N1; Hyp = O=C(O)[C@@H]1C[C@@H](O)CN1; Pip(4-aza) = O=C(O)[C@@H]1CNCCN1; hArg = N=C(N)NCCCC[C@H](N)C(=O)O; Tic = O=C(O)[C@@H]1Cc2ccccc2CN1; ΔPro = O=C(O)[C@@H]1C=CCN1; Aze = O=C(O)[C@@H]1CCN1; Dab = NCC[C@H](N)C(=O)O
# Columns and labels:
# [1] = molecular target: Neuropilin-1 (Rattus norvegicus, UniProt Q9QWJ9); assay: Inhibition of human biotinylated VEGF-A165 binding to Fc-tagged recombinant rat NRP1 receptor after 2 hrs by colorimetric analysis
# [2] = molecular target: Neuropilin-1 (Rattus norvegicus) (UniProt Q9QWJ9); assay: Inhibition of human biotinylated VEGF-A165 binding to Fc-tagged recombinant rat NRP1 receptor at 10 uM after 2 hrs by colorimetric analysis relative to control
# [3] = molecular target: Neuropilin-1 (Rattus norvegicus) (UniProt Q9QWJ9); assay: Inhibition of human biotinylated VEGF-A165 binding to Fc-tagged recombinant rat NRP1 receptor at 3 uM after 2 hrs by colorimetric analysis relative to control
# [4] = molecular target: Neuropilin-1 (Rattus norvegicus) (UniProt Q9QWJ9); assay: Inhibition of human biotinylated VEGF-A165 binding to Fc-tagged recombinant rat NRP1 receptor at 1 uM after 2 hrs by colorimetric analysis relative to control
# [5] = molecular target: Neuropilin-1 (Rattus norvegicus) (UniProt Q9QWJ9); assay: Inhibition of human biotinylated VEGF-A165 binding to Fc-tagged recombinant rat NRP1 receptor at 0.3 uM after 2 hrs by colorimetric analysis relative to control
# [6] = molecular target: T1, Neuropilin-1 (Homo sapiens, UniProt O14786); assay: Inhibition of human biotinylated VEGF-A165 binding to recombinant human NRP1 receptor after 2 hrs by chemiluminescence analysis
# Procedure, shortened: (§1)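 Wells coated overnight at 4 °C with recombinant human NRP-1 (200 ng/well), blocked with 0.5% BSA/PBS. Peptide in PBS and biotinylated human VEGF-A165 (400 ng/mL, in PBS with 4 µg/mL heparin) incubated 2 h at room temperature. Detection by streptavidin-HRP and luminol chemiluminescence. Controls: ligand only (positive) and uncoated wells (negative). % inhibition calculated from these. IC50 by nonlinear regression.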
# [7] = molecular target: T1, Neuropilin-1; assay: Inhibition of human biotinylated VEGF-A165 binding to recombinant human NRP1 receptor at 100 uM after 2 hrs by chemiluminescence analysis relative to control; procedure, shortened: as §1
# [8] = molecular target: T1, Neuropilin-1; assay: Inhibition of human biotinylated VEGF-A165 binding to recombinant human NRP1 receptor at 50 uM after 2 hrs by chemiluminescence analysis relative to control; procedure, shortened: as §1
# [9] = molecular target: T1, Neuropilin-1; assay: Inhibition of human biotinylated VEGF-A165 binding to recombinant human NRP1 receptor at 25 uM after 2 hrs by chemiluminescence analysis relative to control; procedure, shortened: as §1
# [10] = molecular target: T1, Neuropilin-1; assay: Inhibition of human biotinylated VEGF-A165 binding to recombinant human NRP1 receptor at 10 uM after 2 hrs by chemiluminescence analysis relative to control; procedure, shortened: as §1
# [11] = molecular target: Neuropilin-1 (Rattus norvegicus) (UniProt Q9QWJ9); assay: Inhibition of human biotinylated VEGF-A165 binding to Fc-tagged recombinant rat NRP1 receptor at 0.1 uM after 2 hrs by colorimetric analysis relative to control
# [12] = molecular target: T1, Neuropilin-1; assay: Inhibition of human biotinylated VEGF-A165 binding to recombinant human NRP1 receptor at 5 uM after 2 hrs by chemiluminescence analysis relative to control; procedure, shortened: as §1
# [13] = molecular target: T1, Neuropilin-1; assay: Inhibition of human biotinylated VEGF-A165 binding to recombinant human NRP1 receptor at 2.5 uM after 2 hrs by chemiluminescence analysis relative to control; procedure, shortened: as §1
# [14] = molecular target: T1, Neuropilin-1; assay: Inhibition of human biotinylated VEGF-A165 binding to recombinant human NRP1 receptor at 1 uM after 2 hrs by chemiluminescence analysis relative to control; procedure, shortened: as §1
# [15] = Half life in human plasma at 1 umol/ml up to 96 hrs by RP-HPLC and LC/MS analysis; format: ADME, cell-free
# Procedure, shortened: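 Citrate plasma pooled from four healthy donors, stored at –80 °C, preactivated 20 min at 37 °C with shaking. Aqueous peptide stock diluted into plasma to ~1 µmol/mL final and incubated 0–96 h. Aliquots quenched with equal volume 98% ethanol, centrifuged, supernatant lyophilized, reconstituted in water, analysed by RP-HPLC (LC-MS for selected samples). Half-life obtained by nonlinear regression.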
# T1 sequence (O14786 whole entry): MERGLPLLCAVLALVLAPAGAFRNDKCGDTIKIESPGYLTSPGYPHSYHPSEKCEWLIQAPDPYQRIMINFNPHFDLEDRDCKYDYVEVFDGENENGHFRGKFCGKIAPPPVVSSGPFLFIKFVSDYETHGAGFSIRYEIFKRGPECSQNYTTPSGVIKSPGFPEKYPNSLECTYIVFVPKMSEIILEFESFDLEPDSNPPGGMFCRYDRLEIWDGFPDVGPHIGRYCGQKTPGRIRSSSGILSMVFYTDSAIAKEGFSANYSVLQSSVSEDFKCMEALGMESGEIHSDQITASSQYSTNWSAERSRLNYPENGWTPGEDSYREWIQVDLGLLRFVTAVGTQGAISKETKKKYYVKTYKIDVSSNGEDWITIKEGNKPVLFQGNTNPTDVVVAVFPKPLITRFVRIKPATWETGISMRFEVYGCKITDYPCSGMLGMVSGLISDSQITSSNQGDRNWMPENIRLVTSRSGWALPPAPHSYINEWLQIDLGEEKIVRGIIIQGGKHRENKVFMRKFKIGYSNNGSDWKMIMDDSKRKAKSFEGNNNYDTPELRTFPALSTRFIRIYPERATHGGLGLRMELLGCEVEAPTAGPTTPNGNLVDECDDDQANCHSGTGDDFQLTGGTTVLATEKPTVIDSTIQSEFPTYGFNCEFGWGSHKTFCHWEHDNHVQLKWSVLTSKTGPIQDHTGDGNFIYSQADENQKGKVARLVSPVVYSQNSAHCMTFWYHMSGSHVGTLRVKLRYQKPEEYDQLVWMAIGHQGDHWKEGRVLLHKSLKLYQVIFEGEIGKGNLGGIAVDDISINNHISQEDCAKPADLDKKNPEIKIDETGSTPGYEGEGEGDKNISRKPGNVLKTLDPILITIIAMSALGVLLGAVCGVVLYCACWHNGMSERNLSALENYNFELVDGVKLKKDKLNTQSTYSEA
Compound,IC50 [1] [µM],inhibition [2] [%],inhibition [3] [%],inhibition [4] [%],inhibition [5] [%],IC50 ([6]; read-out: IC50) [µM],inhibition [7] [%],inhibition [8] [%],inhibition [9] [%],inhibition [10] [%],inhibition [11] [%],inhibition [12] [%],inhibition [13] [%],inhibition [14] [%],IC50 ([6]; read-out: pIC50 (converted)) [µM],half-life at 1000 µM [15] [h]
N=C(N)NCCCC[C@H](N)C(=O)NCCCC[C@H](N)C(=O)N1CCC[C@H]1C(=O)N1CCC[C@H]1C(=O)N[C@@H](CCCNC(=N)N)C(=O)O (H-K(hArg)PPR-OH),1,92.2,79,41.4,4.7,20.9,77,67.9,54.1,37.1,,,,,,
N=C(N)NCCCC[C@H](N)C(=O)NCCCC[C@H](N)C(=O)N1CC[C@H]1C(=O)N1CC[C@H]1C(=O)N[C@@H](CCCNC(=N)N)C(=O)O (H-K(hArg)[Aze][Aze]R-OH),,,,,,48.6,59.9,53.6,41.9,30,,,,,,
N=C(N)NCCCC[C@H](N)C(=O)NCCCC[C@H](N)C(=O)N[C@@H](CCN)C(=O)N1CCC[C@H]1C(=O)N[C@@H](CCCNC(=N)N)C(=O)O (H-K(hArg)[Dab]PR-OH),0.2,99.6,92.8,83.7,59.6,8.9,79.8,76.6,70.4,58.6,35.8,43.7,31.4,13.8,,
N=C(N)NCCCC[C@H](N)C(=O)NCCCC[C@H](N)C(=O)N[C@@H](CCN)C(=O)N1CC[C@H]1C(=O)N[C@@H](CCCNC(=N)N)C(=O)O (H-K(hArg)[Dab][Aze]R-OH),,,,,,11.7,78.8,75.8,69.1,49.6,,30.1,12.9,7.7,10.7,
N=C(N)NCCCC[C@H](N)C(=O)NCCCC[C@H](N)C(=O)N[C@@H](CCN)C(=O)N1C[C@H](O)C[C@H]1C(=O)N[C@@H](CCCNC(=N)N)C(=O)O (H-K(hArg)[Dab][Hyp]R-OH),,,,,,9.2,78.6,76,67.3,54.3,,36,22.3,22.5,,
N=C(N)NCCCC[C@H](N)C(=O)NCCCC[C@H](N)C(=O)N[C@@H](CCN)C(=O)N1[C@H](C(=O)N[C@@H](CCCNC(=N)N)C(=O)O)C[C@@H]2CCCC[C@@H]21 (H-K(hArg)[Dab][Oic]R-OH),,,,,,2.3,83,79.5,77.7,63.4,,52.3,50.9,37.7,,54.9
N=C(N)NCCCC[C@H](N)C(=O)NCCCC[C@H](N)C(=O)N[C@@H](CCN)C(=O)N1CCNC[C@H]1C(=O)N[C@@H](CCCNC(=N)N)C(=O)O (H-K(hArg)[Dab][Pip(4-aza)]R-OH),,,,,,80.5,51.8,46,34.8,20.8,,,,,,
N=C(N)NCCCC[C@H](N)C(=O)NCCCC[C@H](N)C(=O)N[C@@H](CCN)C(=O)N1Cc2ccccc2C[C@H]1C(=O)N[C@@H](CCCNC(=N)N)C(=O)O (H-K(hArg)[Dab][Tic]R-OH),,,,,,> 100,0,17.2,35,31.5,,,,,,
N=C(N)NCCCC[C@H](N)C(=O)NCCCC[C@H](N)C(=O)N[C@@H](CCN)C(=O)N1CC=C[C@H]1C(=O)N[C@@H](CCCNC(=N)N)C(=O)O (H-K(hArg)[Dab][ΔPro]R-OH),,,,,,4.3,87.1,84.4,78.1,70.7,,58,44.8,29.9,,51.1
N=C(N)NCCCC[C@H](N)C(=O)NCCCC[C@H](N)C(=O)N1C[C@H](O)C[C@H]1C(=O)N1C[C@H](O)C[C@H]1C(=O)N[C@@H](CCCNC(=N)N)C(=O)O (H-K(hArg)[Hyp][Hyp]R-OH),,,,,,21.3,71.7,63.1,56.8,36.7,,,,,,
N=C(N)NCCCC[C@H](N)C(=O)NCCCC[C@H](N)C(=O)N1[C@H](C(=O)N2[C@H](C(=O)N[C@@H](CCCNC(=N)N)C(=O)O)C[C@@H]3CCCC[C@@H]32)C[C@@H]2CCCC[C@@H]21 (H-K(hArg)[Oic][Oic]R-OH),,,,,,7.2,83.6,77.6,68.2,53.4,,47.8,42.1,32.9,,
N=C(N)NCCCC[C@H](N)C(=O)NCCCC[C@H](N)C(=O)N1CCNC[C@H]1C(=O)N1CCNC[C@H]1C(=O)N[C@@H](CCCNC(=N)N)C(=O)O (H-K(hArg)[Pip(4-aza)][Pip(4-aza)]R-OH),,,,,,16,70.8,63.3,58.7,45,,,,,,
N=C(N)NCCCC[C@H](N)C(=O)NCCCC[C@H](N)C(=O)N1Cc2ccccc2C[C@H]1C(=O)N1Cc2ccccc2C[C@H]1C(=O)N[C@@H](CCCNC(=N)N)C(=O)O (H-K(hArg)[Tic][Tic]R-OH),,,,,,> 100,45.2,40.7,31.4,24.7,,,,,,
N=C(N)NCCCC[C@H](N)C(=O)NCCCC[C@H](N)C(=O)N1CC=C[C@H]1C(=O)N1CC=C[C@H]1C(=O)N[C@@H](CCCNC(=N)N)C(=O)O (H-K(hArg)[ΔPro][ΔPro]R-OH),,,,,,14,79.3,72.2,61.3,45.4,,,,,,
H-ATWLPPR-OH,,,,,,84.1,58.2,43.8,35,30.8,,,,,83.2,
